Like-named read-outs stand apart in the source and are kept apart here.
Assays:
ICR mice [1] = assay: Tail-flick test; type: in vivo
Procedure, shortened: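 ICR mice (6/group) injected s.c. with test compound (0.001, 0.01, 0.1, 0.5 mg/kg) or saline; tail-flick latency tested at 5, 10, 15, 30, 60 and 120 min. Pre-treatment control latency 2–4 sec; 10 sec cutoff. %MPE = (test−control)/(10−control)×100.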

ICR mice [2] = assay: Hot-plate test; type: in vivo
Procedure, shortened: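 Hot plate at 55.0 °C, mouse confined in a 10 cm glass cylinder. Two control latencies taken ≥10 min apart; endpoint is a jump or paw lick. ICR mice (6/group) given test compound s.c. (0.001–0.5 mg/kg) or saline and tested 5–120 min post-dose. %MPE = (test−control)/(40−control)×100.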

C57BL/6J mice [3] = assay: Tail-flick test; type: in vivo; conditions: 0.5 mg/kg s.c., 5-120 min
Procedure, shortened: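 Tail-flick test. A control latency (2–4 sec) was measured for each mouse before dosing, with a 10 sec maximum. Mice (n=6/group) received saline or test compound 0.5 mg/kg s.c. and were tested at 5, 10, 15, 30, 60 and 120 min. %MPE = ((test−control)/(10−control)) × 100.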

C57BL/6J mice [4] = assay: Hot-plate test; type: in vivo; conditions: 0.5 mg/kg s.c., 5-120 min
Procedure, shortened: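 Hot plate held at 55.0 °C, with mice confined in a 10 cm glass cylinder. Two control latencies were taken at least 10 min apart. Latency was scored at a jump or at licking of the front or hind paws. Mice (n=6/group) received saline or test compound 0.5 mg/kg s.c. and were tested at 5, 10, 15, 30, 60 and 120 min. %MPE = ((test−control)/(40−control)) × 100.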

[5] = tested on: C57BL/6J mice; β2 WT and KO mice; assay: Locomotor activity; type: in vivo
Procedure, shortened: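 Saline or test compound was given s.c. 15 min before mice entered photocell cages with two banks of eight beams. Beam interruptions were counted over 30 min. β2 WT and KO mice (8/group) received 0.5 mg/kg. For repeated dosing, mice (12/group) received saline or 0.01, 0.1, 0.5 or 1 mg/kg daily for 5 days, had 2 days without injection, and were challenged on day 8.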

[6] = tested on: C57BL/6J mice; β2 WT and KO mice; assay: Body temperature; type: in vivo; conditions: 0.5 mg/kg s.c.
Procedure, shortened: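 Mixed-sex β2 WT and KO mice on a C57BL/6J background, 8/group, given saline or test compound 0.5 mg/kg s.c. Rectal temperature read by thermistor probe inserted 24 mm, just before and at set times after injection. Change from pre-treatment reading computed per mouse; room temperature 21–24°C.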

[7] = target: high sensitivity α4(2)β2(3) nAChR (Homo sapiens, UniProt P17787+P43681); assay: Two-electrode voltage clamp in Xenopus oocytes, HS α4β2; type: cell-based
Sequence of high sensitivity α4(2)β2(3) nAChR (P17787 26-502): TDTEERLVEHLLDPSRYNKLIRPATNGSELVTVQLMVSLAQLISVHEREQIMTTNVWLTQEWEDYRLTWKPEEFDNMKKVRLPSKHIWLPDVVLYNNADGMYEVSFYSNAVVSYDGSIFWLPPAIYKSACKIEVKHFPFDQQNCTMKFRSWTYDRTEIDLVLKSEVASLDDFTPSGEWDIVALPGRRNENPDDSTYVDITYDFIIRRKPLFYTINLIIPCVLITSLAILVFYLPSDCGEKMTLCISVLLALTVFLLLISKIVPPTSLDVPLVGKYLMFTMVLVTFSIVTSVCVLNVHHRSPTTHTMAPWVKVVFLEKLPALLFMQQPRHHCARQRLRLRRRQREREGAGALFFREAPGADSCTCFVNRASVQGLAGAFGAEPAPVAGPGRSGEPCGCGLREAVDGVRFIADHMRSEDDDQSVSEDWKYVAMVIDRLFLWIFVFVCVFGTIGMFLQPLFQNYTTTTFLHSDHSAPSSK
Sequence of high sensitivity α4(2)β2(3) nAChR (P43681 29-627 limits assumed): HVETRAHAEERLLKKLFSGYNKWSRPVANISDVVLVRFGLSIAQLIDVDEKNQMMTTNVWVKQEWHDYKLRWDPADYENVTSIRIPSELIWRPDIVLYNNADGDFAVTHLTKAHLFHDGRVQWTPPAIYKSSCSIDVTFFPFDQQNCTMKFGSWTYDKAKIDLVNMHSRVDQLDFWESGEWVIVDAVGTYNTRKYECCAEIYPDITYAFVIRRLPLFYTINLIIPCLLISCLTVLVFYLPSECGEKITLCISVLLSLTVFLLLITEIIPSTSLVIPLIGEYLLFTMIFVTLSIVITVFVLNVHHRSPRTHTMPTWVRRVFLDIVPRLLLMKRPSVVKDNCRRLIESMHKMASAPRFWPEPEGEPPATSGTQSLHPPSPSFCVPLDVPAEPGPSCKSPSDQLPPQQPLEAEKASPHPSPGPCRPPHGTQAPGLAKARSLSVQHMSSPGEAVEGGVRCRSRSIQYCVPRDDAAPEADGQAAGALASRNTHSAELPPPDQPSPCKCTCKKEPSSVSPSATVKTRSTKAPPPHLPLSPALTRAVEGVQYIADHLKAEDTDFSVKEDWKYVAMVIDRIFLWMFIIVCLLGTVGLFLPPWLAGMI
Sequence of high sensitivity α4(2)β2(3) nAChR (P17787 26-502): as the sequence (P17787 26-502) above
Procedure, shortened: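 Human HS α4β2 nAChR from in vitro–transcribed cRNA in Xenopus oocytes. Two-electrode clamp at −60 mV, 24°C, in Ringer's (pH 7.2, 1 μM atropine) perfused at 2 ml/min. Test compound over a concentration range as 12 s applications with 181 s washout. Peak current and net charge taken relative to same-cell 10 μM ACh controls, then scaled to ACh maximum from separate experiments; ≥4 oocytes.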

β3α4β2α6β2 nAChR = β3α4β2α6β2 nAChR (Homo sapiens, UniProt P17787+P43681+Q15825); assay: Two-electrode voltage clamp in Xenopus oocytes, α6-containing concatemer; type: cell-based
Sequence of β3α4β2α6β2 nAChR (P43681 29-627 limits assumed): as the sequence (P43681 29-627 limits assumed) above
Sequence of β3α4β2α6β2 nAChR (P17787 26-502): as the sequence (P17787 26-502) above
Sequence of β3α4β2α6β2 nAChR (Q15825 26-494): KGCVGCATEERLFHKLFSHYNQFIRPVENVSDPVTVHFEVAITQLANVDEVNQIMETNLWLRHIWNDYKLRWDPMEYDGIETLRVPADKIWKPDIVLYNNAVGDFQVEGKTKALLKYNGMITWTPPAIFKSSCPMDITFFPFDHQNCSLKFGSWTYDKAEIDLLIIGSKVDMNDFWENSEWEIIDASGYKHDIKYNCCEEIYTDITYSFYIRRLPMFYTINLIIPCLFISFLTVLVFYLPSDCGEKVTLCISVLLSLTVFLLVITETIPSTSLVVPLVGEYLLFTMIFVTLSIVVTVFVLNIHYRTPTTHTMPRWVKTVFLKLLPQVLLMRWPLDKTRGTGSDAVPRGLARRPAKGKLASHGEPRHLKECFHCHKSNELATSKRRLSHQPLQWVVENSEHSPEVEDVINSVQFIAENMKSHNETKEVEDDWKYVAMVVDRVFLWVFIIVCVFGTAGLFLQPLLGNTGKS
Sequence of β3α4β2α6β2 nAChR (P17787 26-502): as the sequence (P17787 26-502) above
Procedure, shortened: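 α6-containing receptor expressed in Xenopus oocytes as a five-subunit human β3α4β2α6β2 concatemer cRNA. Voltage clamp at −60 mV, 24°C, in Ringer's (pH 7.2, 1 μM atropine). Test compound applied 12 s at varying concentrations, 181 s washout. Peak current and net charge referenced to same-cell 30 μM ACh controls and rescaled to ACh maximum from other experiments; ≥4 oocytes.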

rats = conditions: ref Freitas et al., 2016; cited from earlier work
[8] = 0.001 mg/kg s.c., 5 min after injection
[9] = 0.001 mg/kg s.c., 10 min after injection
[10] = 0.001 mg/kg s.c., 15 min after injection
[11] = 0.001 mg/kg s.c., 30 min after injection
[12] = 0.001 mg/kg s.c., 60 min after injection
[13] = 0.001 mg/kg s.c., 120 min after injection
[14] = 0.01 mg/kg s.c., 5 min after injection
[15] = 0.01 mg/kg s.c., 10 min after injection
[16] = 0.01 mg/kg s.c., 15 min after injection
[17] = 0.01 mg/kg s.c., 30 min after injection
[18] = 0.01 mg/kg s.c., 60 min after injection
[19] = 0.01 mg/kg s.c., 120 min after injection
[20] = 0.1 mg/kg s.c., 5 min after injection
[21] = 0.1 mg/kg s.c., 10 min after injection
[22] = 0.1 mg/kg s.c., 15 min after injection
[23] = 0.1 mg/kg s.c., 30 min after injection
[24] = 0.1 mg/kg s.c., 60 min after injection
[25] = 0.1 mg/kg s.c., 120 min after injection
[26] = 0.5 mg/kg s.c., 5 min after injection
[27] = 0.5 mg/kg s.c., 10 min after injection
[28] = 0.5 mg/kg s.c., 15 min after injection
[29] = 0.5 mg/kg s.c., 30 min after injection
[30] = 0.5 mg/kg s.c., 60 min after injection
[31] = 0.5 mg/kg s.c., 120 min after injection
[32] = α4(2)β2(3), normalized to the maximum ACh responses
[33] = β3α4β2α6β2, normalized to the maximum ACh responses

## Ic1cncc(OC[C@@H]2CCN2)c1 [5IA, 5-Iodo-A-85380]
ICR mice [1]; [8]
  Antinociceptive response, tail-flick test: 2 ± 2 % MPE
ICR mice [1]; [9]
  Antinociceptive response, tail-flick test: 3 ± 1 % MPE
ICR mice [1]; [10]
  Antinociceptive response, tail-flick test: 3 ± 2 % MPE
ICR mice [1]; [11]
  Antinociceptive response, tail-flick test: 0 ± 0 % MPE
ICR mice [1]; [12]
  Antinociceptive response, tail-flick test: 1 ± 1 % MPE
ICR mice [1]; [13]
  Antinociceptive response, tail-flick test: 4 ± 2 % MPE
ICR mice [1]; [14]
  Antinociceptive response, tail-flick test: 1 ± 1 % MPE
ICR mice [1]; [15]
  Antinociceptive response, tail-flick test: 2 ± 1 % MPE
ICR mice [1]; [16]
  Antinociceptive response, tail-flick test: 2 ± 1 % MPE
ICR mice [1]; [17]
  Antinociceptive response, tail-flick test: 2 ± 2 % MPE
ICR mice [1]; [18]
  Antinociceptive response, tail-flick test: 1 ± 1 % MPE
ICR mice [1]; [19]
  Antinociceptive response, tail-flick test: 1 ± 1 % MPE
ICR mice [1]; [20]
  Antinociceptive response, tail-flick test: 0 ± 0 % MPE
ICR mice [1]; [21]
  Antinociceptive response, tail-flick test: 3 ± 1 % MPE
ICR mice [1]; [22]
  Antinociceptive response, tail-flick test: 3 ± 1 % MPE
ICR mice [1]; [23]
  Antinociceptive response, tail-flick test: 6 ± 4 % MPE
ICR mice [1]; [24]
  Antinociceptive response, tail-flick test: 3 ± 2 % MPE
ICR mice [1]; [25]
  Antinociceptive response, tail-flick test: 5 ± 2 % MPE
ICR mice [1]; [26]
  Antinociceptive response, tail-flick test: 10 ± 4 % MPE
ICR mice [1]; [27]
  Antinociceptive response, tail-flick test: 4 ± 3 % MPE
ICR mice [1]; [28]
  Antinociceptive response, tail-flick test: 11 ± 4 % MPE
ICR mice [1]; [29]
  Antinociceptive response, tail-flick test: 7 ± 4 % MPE
ICR mice [1]; [30]
  Antinociceptive response, tail-flick test: 6 ± 3 % MPE
ICR mice [1]; [31]
  Antinociceptive response, tail-flick test: 7 ± 3 % MPE
ICR mice [1]; 0.001-0.5 mg/kg s.c., 5-120 min, Dunnett's post hoc
  Effect on acute thermal antinociception, tail-flick test (in words): no significant effects of dose at any of the observed time points
ICR mice [2]; [8]
  Antinociceptive response, hot-plate test: 8 ± 3 % MPE
ICR mice [2]; [9]
  Antinociceptive response, hot-plate test: 10 ± 3 % MPE
ICR mice [2]; [10]
  Antinociceptive response, hot-plate test: 10 ± 5 % MPE
ICR mice [2]; [11]
  Antinociceptive response, hot-plate test: 4 ± 3 % MPE
ICR mice [2]; [12]
  Antinociceptive response, hot-plate test: 8 ± 5 % MPE
ICR mice [2]; [13]
  Antinociceptive response, hot-plate test: 11 ± 5 % MPE
ICR mice [2]; [14]
  Antinociceptive response, hot-plate test: 9 ± 3 % MPE
ICR mice [2]; [15]
  Antinociceptive response, hot-plate test: 7 ± 3 % MPE
ICR mice [2]; [16]
  Antinociceptive response, hot-plate test: 7 ± 3 % MPE
ICR mice [2]; [17]
  Antinociceptive response, hot-plate test: 5 ± 3 % MPE
ICR mice [2]; [18]
  Antinociceptive response, hot-plate test: 13 ± 6 % MPE
ICR mice [2]; [19]
  Antinociceptive response, hot-plate test: 5 ± 3 % MPE
ICR mice [2]; [20]
  Antinociceptive response, hot-plate test: 7 ± 2 % MPE
ICR mice [2]; [21]
  Antinociceptive response, hot-plate test: 6 ± 3 % MPE
ICR mice [2]; [22]
  Antinociceptive response, hot-plate test: 3 ± 2 % MPE
ICR mice [2]; [23]
  Antinociceptive response, hot-plate test: 0 ± 0 % MPE
ICR mice [2]; [24]
  Antinociceptive response, hot-plate test: 8 ± 4 % MPE
ICR mice [2]; [25]
  Antinociceptive response, hot-plate test: 14 ± 6 % MPE
ICR mice [2]; [26]
  Antinociceptive response, hot-plate test: 17 ± 5 % MPE
ICR mice [2]; [27]
  Antinociceptive response, hot-plate test: 11 ± 8 % MPE
ICR mice [2]; [28]
  Antinociceptive response, hot-plate test: 18 ± 9 % MPE
ICR mice [2]; [29]
  Antinociceptive response, hot-plate test: 10 ± 6 % MPE
ICR mice [2]; [30]
  Antinociceptive response, hot-plate test: 11 ± 7 % MPE
ICR mice [2]; [31]
  Antinociceptive response, hot-plate test: 11 ± 4 % MPE
ICR mice [2]; 0.001-0.5 mg/kg s.c., 5-120 min
  Effect on acute thermal antinociception, hot plate test (in words): no significant effect of 5IA on acute thermal antinociception in the hot plate test
C57BL/6J mice [3]
  Effect on acute thermal antinociception, tail-flick test (in words): no significant effect of 5IA on acute thermal antinociception in the hot plate or tail-flick test
C57BL/6J mice [4]
  Effect on acute thermal antinociception, hot plate test (in words): no significant effect of 5IA on acute thermal antinociception in the hot plate or tail-flick test
[5]; C57BL/6J mice, 0.01 mg/kg s.c. for 5 days, vs vehicle
  Locomotion after repeated injection, low dose (in words): stimulant effects on locomotion at days 3 and 5
[5]; C57BL/6J mice, 0.5 and 1 mg/kg s.c. for 5 days, days 1 and 2, vs vehicle
  Locomotion after repeated injection, higher doses (in words): depressive effects at higher doses (0.5 and 1 mg/kg)
[5]; C57BL/6J mice, repeated injection of higher doses
  Tolerance to locomotor depressant effects (in words): Tolerance to the depressant effects of higher doses of 5IA developed progressively after day 2
[5]; β2 WT and KO mice, 0.5 mg/kg s.c.
  Attenuation of locomotion in β2 WT vs KO mice (in words): this effect was only observed in β2 WT mice and not in β2 KO mice
[6]; C57BL/6J mice, vs vehicle
  Body temperature, time course (in words): significant reductions in body temperature in comparison to their vehicle controls at 15-, 30- and 60-min
[6]; β2 WT and KO mice
  Hypothermic effect in β2 KO vs WT mice (in words): significantly abolished in β2 KO mice
[7]; HS α4β2 receptors
  Effect on current duration (in words): prolonged the currents
[7]; high sensitivity α4(2)β2(3)
  Efficacy (in words): full agonist
[7]; read-out: Net Charge EC50, α4(2)β2(3)
  EC50: 0.062 ± 0.011 µM
[7]; read-out: Peak Currents EC50, α4(2)β2(3)
  EC50: 0.042 ± 0.002 µM
[7]; [32]
  Net Charge Imax: 3.0 ± 0.18
  Peak Currents Imax: 1.3 ± 0.02
β3α4β2α6β2 nAChR; read-out: Net Charge EC50, β3α4β2α6β2
  EC50: 0.019 ± 0.0004 µM
β3α4β2α6β2 nAChR; read-out: Peak Currents EC50, β3α4β2α6β2
  EC50: 0.011 ± 1e-05 µM
β3α4β2α6β2 nAChR; α6-containing subtypes
  Efficacy (in words): intermediate efficacy
β3α4β2α6β2 nAChR; [33]
  Net Charge Imax: 0.76 ± 0.01
  Peak Currents Imax: 0.78 ± 0.1
rats
  Intracranial self-stimulation (ICSS) (in words): dose-dependently produced facilitated intracranial self-stimulation (ICSS)

Reference: publication PMC9817006 (Journal of psychopharmacology (Oxford, England), 2022)
